Screens (PubChem BioAssay)
SENP8 block-1 – SENP8 (human) protease inhibition | inhibition, % at 20 µM | 360,000 tested, 0.64% active | recombinant SENP8, Nedd8 substrate fluorescence; in the data active = inhibition mostly above about 40%, no sharp cut-off; inactive = mostly below about 27%
SENP6 inh – blocks the human protease SENP6. 330,000 tested, 1.8% active. AID 2599. Recombinant SENP6 catalytic domain, aminoluciferin luminescence. inhibition, % at 10 µM. Q9GZR1;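 active = inhibition above about 50% at the single tested dose, limit read from the data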
Apaf1 inhib – human Apaf-1 inhibition | reconstituted apoptosome caspase-3 activity, DEVD-Rh110 fluorescence | O14727 | AID 489030 | inhibition, % at 20 µM | 330,000 tested, 0.71% active; active = inhibition of at least 40% at 20 µM
Target sequence (O14727 whole entry, looked up): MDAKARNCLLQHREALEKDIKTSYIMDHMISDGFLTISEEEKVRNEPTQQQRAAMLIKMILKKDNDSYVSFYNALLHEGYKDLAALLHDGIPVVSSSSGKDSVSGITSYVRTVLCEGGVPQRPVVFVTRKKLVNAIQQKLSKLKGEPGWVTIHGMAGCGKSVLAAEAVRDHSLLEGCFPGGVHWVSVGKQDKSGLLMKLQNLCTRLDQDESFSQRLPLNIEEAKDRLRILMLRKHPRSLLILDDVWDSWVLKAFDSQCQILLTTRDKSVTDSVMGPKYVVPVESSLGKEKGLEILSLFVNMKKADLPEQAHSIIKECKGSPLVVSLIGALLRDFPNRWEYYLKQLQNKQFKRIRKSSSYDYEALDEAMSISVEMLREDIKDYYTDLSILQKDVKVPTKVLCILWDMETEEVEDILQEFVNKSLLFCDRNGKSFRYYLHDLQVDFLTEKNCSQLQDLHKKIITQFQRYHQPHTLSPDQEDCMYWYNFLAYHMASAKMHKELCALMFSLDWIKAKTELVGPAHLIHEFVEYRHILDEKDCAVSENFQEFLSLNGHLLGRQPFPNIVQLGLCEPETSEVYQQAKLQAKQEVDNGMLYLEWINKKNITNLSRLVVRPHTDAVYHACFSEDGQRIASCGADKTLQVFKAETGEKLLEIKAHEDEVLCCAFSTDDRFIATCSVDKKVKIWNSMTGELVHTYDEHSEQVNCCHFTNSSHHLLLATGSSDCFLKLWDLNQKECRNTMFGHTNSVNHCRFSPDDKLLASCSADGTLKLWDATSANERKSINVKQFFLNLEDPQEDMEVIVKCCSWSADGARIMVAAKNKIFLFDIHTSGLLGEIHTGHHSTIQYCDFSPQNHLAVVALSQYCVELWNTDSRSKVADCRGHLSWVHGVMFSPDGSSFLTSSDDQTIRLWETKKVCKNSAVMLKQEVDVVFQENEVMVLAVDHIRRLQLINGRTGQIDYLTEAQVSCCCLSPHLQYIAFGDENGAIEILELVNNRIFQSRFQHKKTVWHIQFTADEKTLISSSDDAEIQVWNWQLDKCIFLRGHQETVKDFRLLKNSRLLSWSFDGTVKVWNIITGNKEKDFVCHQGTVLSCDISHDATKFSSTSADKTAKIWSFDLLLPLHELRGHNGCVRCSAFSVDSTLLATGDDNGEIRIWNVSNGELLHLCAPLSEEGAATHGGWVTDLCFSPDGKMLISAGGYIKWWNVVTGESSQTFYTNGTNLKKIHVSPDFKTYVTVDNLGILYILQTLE
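System: reconstituted apoptosome with Apaf-1, cytochrome c, caspase-9, procaspase-3, dATP; Signal: Rh110 fluorescence intensity; Schedule: 30 min compound preincubation, 50 min activation, room temperature; Reagent: cytochrome c trigger plus (Z-DEVD)2-Rh110 caspase-3 substrate.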
SENP1 FRET inh – inhibitors of human SENP1 SUMO protease catalytic domain | 360,000 tested, 0.21% active | Q9P0U3 | inhibition, % at 10 µM | AID 624204 | recombinant SENP1 catalytic domain, CyPet-SUMO1-YPet FRET cleavage;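 active = inhibition at least 30% at 10 µM, raw YFP signal under a set limit, fluorescence ratio 0.5 to 1.5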
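System: Recombinant human SENP1 catalytic domain, His6-tagged | Incubation: Enzyme reaction for 50 min at room temperature, dark | Medium: Tris pH 8 with BME, BSA, NP40 and catalase | Also added: 25 nM SUMO1 FRET substrate | Compound: 10 µM single point, 0.5% DMSO | Measured by: FRET fluorescence in CFP and YFP emission channels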
SENP7 block – blocks the human protease SENP7 | 330,000 tested, 1.5% active | Q9BQF6 | inhibition, % at 5 µM | recombinant SENP7, Z-RLRGG-aminoluciferin luminescence, 40 min;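 active = inhibition above about 50% at the single test dose, limit read from the data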
SENP8 block-2 – inhibitors of human SENP8 protease; inhibition, % at 10 µM; purified SENP8, Z-RLRGG-aminoluciferin cleavage, luminescence; 330,000 tested, 1.2% active; AID 2540; in the data active = inhibition above about 50%
SENP8 confirm – confirmation of human SENP8 protease inhibitors | shares compounds with SENP7 block | Recombinant SENP8, Z-RLRGG-aminoluciferin luminescence, 60 min | inhibition, % at 12.5 µM | 6,200 tested, 40% active | AID 488912;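 active = mean inhibition across replicates above about 50%, limit read from the data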
SENP6 conf – human SENP6 inhibition, confirmed; shares compounds with SENP7 block; recombinant SENP6, Z-RLRGG-aminoluciferin luminescence; inhibition, % at 12.5 µM; 6,200 tested, 58% active
SENP7 confirm – confirmation of human SENP7 protease inhibitors; 6,200 tested, 69% active; shares compounds with SENP7 block; inhibition, % at 12.5 µM; AID 488917; recombinant SENP7, Z-RLRGG-aminoluciferin luminescence, 40 min
Casp3 SENP sel – selectivity test for SENP inhibitors: human caspase-3 inhibition; shares compounds with SENP7 block; purified caspase-3, Z-DEVD-aminoluciferin luminescence, 60 min; inhibition, % at 12.5 µM; 6,200 tested, 60% active; AID 488918;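 active = mean inhibition above about 50%, limit read from the data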
Luc interf – counter-screen for SENP inhibitors: luminescence interference. shares compounds with SENP7 block. AID 488919. 6,200 tested, 39% active. inhibition, % at 12.5 µM. Pre-incubated SENP8/Z-RLRGG-aminoluciferin, luciferase luminescence interference;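 active = mean inhibition above about 50% when retested at one dose, limit read from the data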
A number is an active result. Shown are actives, neighbours in structure and some others; about 2.9% of the full set was active somewhere.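 Rule for the calls, unless noted: active = mean inhibition above about 50% in the one-dose retest (limit read from the data); inactive = the rest.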

What do the screens show for `O=C(CSc1nc(-c2ccccc2)c(-c2ccccc2)o1)NCCCO`?
SENP8 block-1: inactive; SENP6 inh: inactive; Apaf1 inhib: inactive; SENP1 FRET inh: inactive; SENP7 block: inactive; SENP8 block-2: inactive

What do the screens show for `CCOC(=O)Nc1cccc(C(=O)O)c1`?
SENP8 block-1: inactive; SENP6 inh: 61; Apaf1 inhib: inactive; SENP1 FRET inh: inactive; SENP7 block: 55; SENP8 block-2: inactive; SENP8 confirm: 52; SENP6 conf: 54; SENP7 confirm: 86; Casp3 SENP sel: inactive; Luc interf: 71

How did CCCCC(c1nc2ccccc2[nH]1)n1c(=O)c(-c2ccccc2)nc2cc(C)c(C)cc21 (stereo unspecified) do in these assays?
SENP8 block-1: inactive; SENP1 FRET inh: inactive

What do the screens show for `O=C(c1cnn(-c2nc3ccccc3s2)c1)c1ccccc1O`?
SENP8 block-1: inactive; SENP6 inh: 78.7; Apaf1 inhib: inactive; SENP1 FRET inh: inactive; SENP7 block: 82.3; SENP8 block-2: inactive; SENP8 confirm: inactive; SENP6 conf: inactive; SENP7 confirm: inactive; Casp3 SENP sel: inactive; Luc interf: inactive

How did COC(=O)c1ccc(-c2nc3ccc(C)cc3o2)cc1 do in these assays?
SENP8 block-1: inactive; SENP6 inh: inactive; Apaf1 inhib: inactive; SENP1 FRET inh: inactive; SENP7 block: 70; SENP8 block-2: inactive; SENP8 confirm: inactive; SENP6 conf: inactive; SENP7 confirm: inactive; Casp3 SENP sel: inactive; Luc interf: inactive

Results for O=C1/C(=C/c2ccco2)CCC1C1CCCC1 (stereo unspecified) ?
SENP8 block-1: inactive; SENP6 inh: 92; Apaf1 inhib: inactive; SENP1 FRET inh: inactive; SENP7 block: 73; SENP8 block-2: 77; SENP8 confirm: inactive; SENP6 conf: 77; SENP7 confirm: 95; Casp3 SENP sel: 57; Luc interf: inactive

Results for O=C(/C(N=Nc1cccc([N+](=O)[O-])c1)=C(/O)c1ccc(Br)cc1)C(F)(F)F ?
SENP8 block-1: inactive; SENP6 inh: inactive; Apaf1 inhib: inactive; SENP1 FRET inh: inactive; SENP7 block: inactive; SENP8 block-2: inactive

Results for CCOC(=O)c1cc(-c2cc3ccccc3o2)n[nH]1 ?
SENP8 block-1: inactive; SENP6 inh: 72.0; Apaf1 inhib: inactive; SENP1 FRET inh: inactive; SENP7 block: 53.8; SENP8 block-2: inactive; SENP8 confirm: 63.0; SENP6 conf: 60.6; SENP7 confirm: 80.8; Casp3 SENP sel: inactive; Luc interf: inactive

What do the screens show for `COc1cccc(NC(=S)N/N=C2\CC3CCC2(C)C3(C)C)c1` (stereo unspecified)?
SENP8 block-1: inactive; SENP6 inh: inactive; Apaf1 inhib: inactive; SENP1 FRET inh: inactive; SENP7 block: inactive; SENP8 block-2: inactive

How did CSCC[C@H](NC(=O)c1ccc(OCC2CCCO2)cc1)c1nc2ccccc2[nH]1 (stereo partly specified) do in these assays?
SENP8 block-1: inactive; SENP6 inh: inactive; Apaf1 inhib: inactive; SENP1 FRET inh: inactive; SENP7 block: inactive; SENP8 block-2: inactive

What do the screens show for `CN(C)C(=S)Oc1ccccc1C1SCCS1`?
SENP8 block-1: inactive; SENP1 FRET inh: inactive

Results for COc1ccc2cc3cc(C(=O)NC4CC4)sc3nc2c1 ?
SENP8 block-1: inactive; SENP6 inh: 90.3; Apaf1 inhib: inactive; SENP1 FRET inh: inactive; SENP7 block: 85.2; SENP8 block-2: 71.3; SENP8 confirm: inactive; SENP6 conf: 81.3; SENP7 confirm: 98.6; Casp3 SENP sel: 92.9; Luc interf: inactive
